Data: ChEMBL document CHEMBL1157608, “The discovery of 4-{1-[({2,5-dimethyl-4-[4-(trifluoromethyl)benzyl]-3-thienyl}carbonyl)amino]cyclopropyl}benzoic acid (MK-2894), a potent and selective prostaglandin E2 subtype 4 receptor antagonist” (J Med Chem, 2010)

Key:
[1] = Volume of distribution at steady state in Sprague-Dawley rat at 20 mg/kg, po and 5 mg/kg, iv; type: ADME, organism-based; settings: in vivo, read-out: Vdss
Method in brief: (§1)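 Overnight-fasted animals dosed po in 0.5% methocel or iv in 60% PEG 200; plasma from serial blood samples stored at -10 °C, protein-precipitated with equal volume acetonitrile/0.1% formic acid, analysed by LC/MS/MS with internal standard against spiked blank-plasma standards; Cmax from po data, half-life from iv data.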

[2] = Volume of distribution at steady state in C57BL/6 mouse at 20 mg/kg, po and 5 mg/kg, iv; type: ADME, organism-based; settings: in vivo, read-out: Vdss; method in brief: as §1
[3] = target: T1, Prostaglandin E2 receptor EP1 subtype (Rattus norvegicus, UniProt P70597); experiment: Displacement of [3H]PGE2 from rat EP1 receptor expressed in HEK293-EBNA cells by scintillation counting; type: cell-based
T1 sequence (P70597 whole entry): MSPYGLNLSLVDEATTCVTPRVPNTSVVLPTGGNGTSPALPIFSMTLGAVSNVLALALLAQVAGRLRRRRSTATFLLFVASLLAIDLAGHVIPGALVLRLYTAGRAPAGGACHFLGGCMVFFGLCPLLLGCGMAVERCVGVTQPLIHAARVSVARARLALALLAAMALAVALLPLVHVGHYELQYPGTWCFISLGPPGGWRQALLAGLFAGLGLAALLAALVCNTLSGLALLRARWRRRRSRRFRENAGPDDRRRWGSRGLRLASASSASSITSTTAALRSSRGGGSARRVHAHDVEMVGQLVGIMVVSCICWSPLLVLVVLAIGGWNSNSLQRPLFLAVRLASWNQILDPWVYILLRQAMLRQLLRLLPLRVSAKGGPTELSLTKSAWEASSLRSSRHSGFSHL
Method in brief: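 Radioligand binding on membranes from HEK 293(EBNA) clonal lines overexpressing each prostanoid receptor, using the respective 3H-prostaglandin or thromboxane ligand; EP4 binding also run with 10% human serum; Ki as means of at least three experiments (rEP2, rEP3 n = 1).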

Vd [1]: 2.6 L/kg | Vd [2]: 7.6 L/kg | Ki [3]: > 29 µM
Compound: Cc1sc(C)c(C(=O)NC2(c3ccc(C(=O)O)cc3)CC2)c1Cc1ccc(C(F)(F)F)cc1
